Measurements from ChEMBL document CHEMBL5058577, “EUbOPEN Chemogenomics Library 2 (Multiplex)” (2022).

Test system: HEK-293T
Test: Multiplex assay against HEK293T
Type: toxicity, cell-based
Details: human
In short: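 Tubulin, mitochondrial-mass and membrane-permeability phenotypes are per cents of healthy-nucleus cells. Cells were gated by CellPathfinder machine learning into Hoechst high-intensity objects or normal cells, normal cells into healthy, pyknosed or fragmented nuclei, and pyknosed cells into mitotic or apoptotic. Before that, live cells stained at seeding with Hoechst33342, BioTracker Green Microtubule Cytoskeleton Dye, MitoTracker Red and Annexin V Alexa Fluor 680 were imaged on a CQ1 microscope at 37°C and 5% CO2 after compound addition.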

[1] = 12 h, 1 µM, compound concentration 1 uM, replicate 1
[2] = 12 h, 1 µM, compound concentration 1 uM, replicate 2
[3] = 12 h, 10 µM, compound concentration 10 uM, replicate 1
[4] = 12 h, 10 µM, compound concentration 10 uM, replicate 2
[5] = 24 h, 1 µM, compound concentration 1 uM, replicate 1
[6] = 24 h, 1 µM, compound concentration 1 uM, replicate 2
[7] = 24 h, 10 µM, compound concentration 10 uM, replicate 1
[8] = 24 h, 10 µM, compound concentration 10 uM, replicate 2
[9] = 48 h, 1 µM, compound concentration 1 uM, replicate 1
[10] = 48 h, 1 µM, compound concentration 1 uM, replicate 2
[11] = 48 h, 10 µM, compound concentration 10 uM, replicate 1
[12] = 48 h, 10 µM, compound concentration 10 uM, replicate 2

Structure (SMILES): COc1cc2nc(N3CCN(C(=O)c4ccco4)CC3)nc(N)c2cc1OC.Cl [PRAZOSIN HYDROCHLORIDE]
- Population Apoptotic (%) [1]: 32%
- Population Fragmented Nuclei (%) [1]: 10%
- Population Healthy Nuclei (%) [1]: 77%
- Population Hoechst High Intensity Objects (%) [1]: 6%
- Population Membrane Permeable-Phenotype (%) [1]: 0%
- Population Mitochondria Different-Phenotype (%) [1]: 35%
- Population Mitotic Cells (%) [1]: 67%
- Population Normal (%) [1]: 93%
- Population Pyknosed Nuclei (%) [1]: 11%
- Population Tubulin-Different-Phenotype (%) [1]: 23%
- Total Cell Count [1]: 448
- Population Apoptotic (%) [2]: 56%
- Population Fragmented Nuclei (%) [2]: 6%
- Population Mitochondria Different-Phenotype (%) [2]: 66%
- Population Mitotic Cells (%) [2]: 43%
- Population Pyknosed Nuclei (%) [2]: 16%
- Population Tubulin-Different-Phenotype (%) [2]: 22%
- Total Cell Count [2]: 290
- Population Apoptotic (%) [3]: 38%
- Population Fragmented Nuclei (%) [3]: 9%
- Population Healthy Nuclei (%) [3]: 75%
- Population Hoechst High Intensity Objects (%) [3]: 10%
- Population Membrane Permeable-Phenotype (%) [3]: 0%
- Population Mitochondria Different-Phenotype (%) [3]: 62%
- Population Mitotic Cells (%) [3]: 61%
- Population Normal (%) [3]: 89%
- Population Pyknosed Nuclei (%) [3]: 14%
- Population Tubulin-Different-Phenotype (%) [3]: 45%
- Total Cell Count [3]: 348
- Population Apoptotic (%) [4]: 55%
- Population Fragmented Nuclei (%) [4]: 5%
- Population Healthy Nuclei (%) [4]: 77%
- Population Hoechst High Intensity Objects (%) [4]: 9%
- Population Mitochondria Different-Phenotype (%) [4]: 61%
- Population Mitotic Cells (%) [4]: 44%
- Population Normal (%) [4]: 90%
- Population Pyknosed Nuclei (%) [4]: 16%
- Population Tubulin-Different-Phenotype (%) [4]: 25%
- Total Cell Count [4]: 404
- Population Apoptotic (%) [5]: 38%
- Population Fragmented Nuclei (%) [5]: 9%
- Population Healthy Nuclei (%) [5]: 82%
- Population Hoechst High Intensity Objects (%) [5]: 3%
- Population Membrane Permeable-Phenotype (%) [5]: 0%
- Population Mitochondria Different-Phenotype (%) [5]: 25%
- Population Mitotic Cells (%) [5]: 61%
- Population Normal (%) [5]: 96%
- Population Pyknosed Nuclei (%) [5]: 7%
- Population Tubulin-Different-Phenotype (%) [5]: 10%
- Total Cell Count [5]: 660
- Population Apoptotic (%) [6]: 51%
- Population Healthy Nuclei (%) [6]: 80%
- Population Hoechst High Intensity Objects (%) [6]: 5%
- Population Mitochondria Different-Phenotype (%) [6]: 45%
- Population Mitotic Cells (%) [6]: 48%
- Population Normal (%) [6]: 94%
- Population Pyknosed Nuclei (%) [6]: 10%
- Population Tubulin-Different-Phenotype (%) [6]: 16%
- Total Cell Count [6]: 364
- Population Apoptotic (%) [7]: 50%
- Population Fragmented Nuclei (%) [7]: 12%
- Population Healthy Nuclei (%) [7]: 77%
- Population Hoechst High Intensity Objects (%) [7]: 5%
- Population Membrane Permeable-Phenotype (%) [7]: 0%
- Population Mitochondria Different-Phenotype (%) [7]: 40%
- Population Mitotic Cells (%) [7]: 50%
- Population Normal (%) [7]: 94%
- Population Pyknosed Nuclei (%) [7]: 9%
- Population Tubulin-Different-Phenotype (%) [7]: 32%
- Total Cell Count [7]: 463
- Population Apoptotic (%) [8]: 54%
- Population Fragmented Nuclei (%) [8]: 11%
- Population Healthy Nuclei (%) [8]: 78%
- Population Membrane Permeable-Phenotype (%) [8]: 1%
- Population Mitochondria Different-Phenotype (%) [8]: 42%
- Population Mitotic Cells (%) [8]: 45%
- Population Pyknosed Nuclei (%) [8]: 10%
- Population Tubulin-Different-Phenotype (%) [8]: 20%
- Total Cell Count [8]: 534
- Population Apoptotic (%) [9]: 36%
- Population Fragmented Nuclei (%) [9]: 17%
- Population Healthy Nuclei (%) [9]: 76%
- Population Hoechst High Intensity Objects (%) [9]: 1%
- Population Membrane Permeable-Phenotype (%) [9]: 1%
- Population Mitochondria Different-Phenotype (%) [9]: 16%
- Population Mitotic Cells (%) [9]: 63%
- Population Normal (%) [9]: 98%
- Population Pyknosed Nuclei (%) [9]: 5%
- Population Tubulin-Different-Phenotype (%) [9]: 8%
- Total Cell Count [9]: 1114
- Population Apoptotic (%) [10]: 38%
- Population Fragmented Nuclei (%) [10]: 16%
- Population Hoechst High Intensity Objects (%) [10]: 2%
- Population Membrane Permeable-Phenotype (%) [10]: 0%
- Population Mitochondria Different-Phenotype (%) [10]: 23%
- Population Mitotic Cells (%) [10]: 61%
- Population Normal (%) [10]: 97%
- Population Pyknosed Nuclei (%) [10]: 6%
- Population Tubulin-Different-Phenotype (%) [10]: 9%
- Total Cell Count [10]: 636
- Population Apoptotic (%) [11]: 33%
- Population Fragmented Nuclei (%) [11]: 17%
- Population Healthy Nuclei (%) [11]: 75%
- Population Hoechst High Intensity Objects (%) [11]: 4%
- Population Membrane Permeable-Phenotype (%) [11]: 2%
- Population Mitochondria Different-Phenotype (%) [11]: 32%
- Population Mitotic Cells (%) [11]: 66%
- Population Normal (%) [11]: 95%
- Population Pyknosed Nuclei (%) [11]: 7%
- Population Tubulin-Different-Phenotype (%) [11]: 17%
- Total Cell Count [11]: 693
- Population Apoptotic (%) [12]: 23%
- Population Fragmented Nuclei (%) [12]: 14%
- Population Healthy Nuclei (%) [12]: 78%
- Population Membrane Permeable-Phenotype (%) [12]: 1%
- Population Mitochondria Different-Phenotype (%) [12]: 21%
- Population Mitotic Cells (%) [12]: 76%
- Population Tubulin-Different-Phenotype (%) [12]: 11%
- Total Cell Count [12]: 778

Structure (SMILES): COCCCN1CCC(NC(=O)c2cc(Cl)c(N)c3c2OCC3)CC1 [PRUCALOPRIDE]
- Population Apoptotic (%) [1]: 22%
- Population Fragmented Nuclei (%) [1]: 10%
- Population Healthy Nuclei (%) [1]: 80%
- Population Hoechst High Intensity Objects (%) [1]: 8%
- Population Membrane Permeable-Phenotype (%) [1]: 0%
- Population Mitochondria Different-Phenotype (%) [1]: 36%
- Population Mitotic Cells (%) [1]: 77%
- Population Normal (%) [1]: 91%
- Population Pyknosed Nuclei (%) [1]: 9%
- Population Tubulin-Different-Phenotype (%) [1]: 21%
- Total Cell Count [1]: 416
- Population Apoptotic (%) [2]: 31%
- Population Fragmented Nuclei (%) [2]: 4%
- Population Healthy Nuclei (%) [2]: 82%
- Population Hoechst High Intensity Objects (%) [2]: 7%
- Population Mitochondria Different-Phenotype (%) [2]: 59%
- Population Mitotic Cells (%) [2]: 68%
- Population Normal (%) [2]: 92%
- Population Pyknosed Nuclei (%) [2]: 12%
- Population Tubulin-Different-Phenotype (%) [2]: 16%
- Total Cell Count [2]: 397
- Population Apoptotic (%) [3]: 37%
- Population Fragmented Nuclei (%) [3]: 8%
- Population Healthy Nuclei (%) [3]: 74%
- Population Hoechst High Intensity Objects (%) [3]: 4%
- Population Membrane Permeable-Phenotype (%) [3]: 0%
- Population Mitochondria Different-Phenotype (%) [3]: 59%
- Population Mitotic Cells (%) [3]: 62%
- Population Normal (%) [3]: 95%
- Population Pyknosed Nuclei (%) [3]: 17%
- Population Tubulin-Different-Phenotype (%) [3]: 43%
- Total Cell Count [3]: 421
- Population Apoptotic (%) [4]: 56%
- Population Fragmented Nuclei (%) [4]: 10%
- Population Healthy Nuclei (%) [4]: 72%
- Population Hoechst High Intensity Objects (%) [4]: 10%
- Population Mitochondria Different-Phenotype (%) [4]: 75%
- Population Mitotic Cells (%) [4]: 43%
- Population Normal (%) [4]: 89%
- Population Tubulin-Different-Phenotype (%) [4]: 35%
- Total Cell Count [4]: 261
- Population Apoptotic (%) [5]: 20%
- Population Fragmented Nuclei (%) [5]: 11%
- Population Healthy Nuclei (%) [5]: 78%
- Population Hoechst High Intensity Objects (%) [5]: 5%
- Population Membrane Permeable-Phenotype (%) [5]: 1%
- Population Mitochondria Different-Phenotype (%) [5]: 18%
- Population Mitotic Cells (%) [5]: 79%
- Population Normal (%) [5]: 94%
- Population Pyknosed Nuclei (%) [5]: 10%
- Population Tubulin-Different-Phenotype (%) [5]: 14%
- Total Cell Count [5]: 590
- Population Apoptotic (%) [6]: 28%
- Population Fragmented Nuclei (%) [6]: 8%
- Population Healthy Nuclei (%) [6]: 84%
- Population Hoechst High Intensity Objects (%) [6]: 4%
- Population Membrane Permeable-Phenotype (%) [6]: 0%
- Population Mitochondria Different-Phenotype (%) [6]: 39%
- Population Mitotic Cells (%) [6]: 71%
- Population Normal (%) [6]: 95%
- Population Pyknosed Nuclei (%) [6]: 6%
- Population Tubulin-Different-Phenotype (%) [6]: 10%
- Total Cell Count [6]: 546
- Population Apoptotic (%) [7]: 28%
- Population Fragmented Nuclei (%) [7]: 8%
- Population Healthy Nuclei (%) [7]: 77%
- Population Hoechst High Intensity Objects (%) [7]: 4%
- Population Membrane Permeable-Phenotype (%) [7]: 0%
- Population Mitochondria Different-Phenotype (%) [7]: 48%
- Population Mitotic Cells (%) [7]: 71%
- Population Normal (%) [7]: 95%
- Population Pyknosed Nuclei (%) [7]: 13%
- Population Tubulin-Different-Phenotype (%) [7]: 32%
- Total Cell Count [7]: 531
- Population Apoptotic (%) [8]: 50%
- Population Fragmented Nuclei (%) [8]: 13%
- Population Healthy Nuclei (%) [8]: 73%
- Population Hoechst High Intensity Objects (%) [8]: 9%
- Population Mitochondria Different-Phenotype (%) [8]: 51%
- Population Mitotic Cells (%) [8]: 50%
- Population Normal (%) [8]: 90%
- Population Pyknosed Nuclei (%) [8]: 12%
- Population Tubulin-Different-Phenotype (%) [8]: 25%
- Total Cell Count [8]: 341
- Population Apoptotic (%) [9]: 24%
- Population Fragmented Nuclei (%) [9]: 15%
- Population Healthy Nuclei (%) [9]: 76%
- Population Hoechst High Intensity Objects (%) [9]: 2%
- Population Membrane Permeable-Phenotype (%) [9]: 1%
- Population Mitochondria Different-Phenotype (%) [9]: 16%
- Population Mitotic Cells (%) [9]: 75%
- Population Normal (%) [9]: 97%
- Population Pyknosed Nuclei (%) [9]: 7%
- Population Tubulin-Different-Phenotype (%) [9]: 11%
- Total Cell Count [9]: 1001
- Population Apoptotic (%) [10]: 21%
- Population Fragmented Nuclei (%) [10]: 11%
- Population Healthy Nuclei (%) [10]: 81%
- Population Hoechst High Intensity Objects (%) [10]: 1%
- Population Membrane Permeable-Phenotype (%) [10]: 0%
- Population Mitochondria Different-Phenotype (%) [10]: 15%
- Population Mitotic Cells (%) [10]: 78%
- Population Normal (%) [10]: 98%
- Population Pyknosed Nuclei (%) [10]: 6%
- Population Tubulin-Different-Phenotype (%) [10]: 9%
- Total Cell Count [10]: 832
- Population Apoptotic (%) [11]: 20%
- Population Fragmented Nuclei (%) [11]: 16%
- Population Healthy Nuclei (%) [11]: 77%
- Population Hoechst High Intensity Objects (%) [11]: 1%
- Population Membrane Permeable-Phenotype (%) [11]: 1%
- Population Mitochondria Different-Phenotype (%) [11]: 32%
- Population Mitotic Cells (%) [11]: 79%
- Population Normal (%) [11]: 98%
- Population Pyknosed Nuclei (%) [11]: 6%
- Population Tubulin-Different-Phenotype (%) [11]: 16%
- Total Cell Count [11]: 772
- Population Apoptotic (%) [12]: 35%
- Population Healthy Nuclei (%) [12]: 75%
- Population Hoechst High Intensity Objects (%) [12]: 3%
- Population Membrane Permeable-Phenotype (%) [12]: 0%
- Population Mitochondria Different-Phenotype (%) [12]: 31%
- Population Mitotic Cells (%) [12]: 64%
- Population Normal (%) [12]: 96%
- Population Pyknosed Nuclei (%) [12]: 7%
- Population Tubulin-Different-Phenotype (%) [12]: 15%
- Total Cell Count [12]: 528
